Reference: PMC3438513 (Cancer research, 2012)
Where “and” joins values, the source holds several entries; their conditions need not be identical. Equal entries are not always repeated. Where two headings read alike, the source gives them in different places.

Columns and labels:
mouse CD1d = target: T1, mouse CD1d (Mus musculus, UniProt P11609); assay type: binding; conditions: competitor of Biotinyl PE (2 μg/mL), CD1d dimer
T1 sequence (P11609 22-305 limits assumed): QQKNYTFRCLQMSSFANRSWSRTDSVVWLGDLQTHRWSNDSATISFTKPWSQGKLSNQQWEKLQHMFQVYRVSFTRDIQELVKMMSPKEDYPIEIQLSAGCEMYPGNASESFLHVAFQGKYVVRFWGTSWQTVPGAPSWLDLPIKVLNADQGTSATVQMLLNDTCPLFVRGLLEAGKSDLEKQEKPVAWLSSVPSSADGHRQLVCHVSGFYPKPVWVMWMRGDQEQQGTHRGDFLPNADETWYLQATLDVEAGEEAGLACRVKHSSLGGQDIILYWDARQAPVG
T1 sequence (P01887 21-119 partner): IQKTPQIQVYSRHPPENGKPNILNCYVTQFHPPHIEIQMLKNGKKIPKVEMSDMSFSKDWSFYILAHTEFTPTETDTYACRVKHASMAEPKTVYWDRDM
In short: (§1)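 Plates coated with goat anti-mouse IgG Fc-gamma antibody, then washed three times with PBS/Tween. Added human or mouse CD1d-Ig dimer (5 μg/mL) mixed with competitor lipid and 18:1 biotinyl-PE (2 μg/mL) in PBS. Bound biotinyl-PE detected with HRP-avidin. Biotinyl-PE Kd obtained by titration without competitor, fitted to Y = (Bmax*X)/(Kd + X). Competitor constants derived by curve fitting.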

human CD1d = human CD1d (Homo sapiens, UniProt P15813); assay type: binding
In short: as §1

[1] = system: α-GalCer-induced NKT cell activation; assay: In vivo α-GalCer-induced serum cytokine production; design: species or system C57BL/6 mice; conditions: 1 μg α-GalCer intravenously
In short: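 C57BL/6 mice, 6–8 weeks old, kept pathogen-free. Given α-GalCer 1 μg intravenously, with or without the test ganglioside at several concentrations. Serum taken at 2, 6, 12, 24, 48 and 72 h. IFN-γ measured by sandwich ELISA on two dilutions of pooled sera, reported as mean ± SD.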

NKT cells = assay: Staining of NKT cells with lipid-loaded CD1d-Ig dimers; assay type: cell-based; conditions: human and mouse CD1d-Ig dimers loaded overnight
In short: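 Human or mouse CD1d-mouse IgG dimer (1 μg) loaded overnight at 37°C with 1.4 μg lipid or ascites in 50 μL PBS. Used to stain 2 × 10^5 NKT cells on ice for 30 min. Cells washed twice in PBS/5% FBS, then stained with PE rat anti-mouse IgG1 (A85-1) on ice for 30 min; anti-human CD3ε-APC added for human cells. Analysed by flow cytometry.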

[2] = system: CD1d-mediated activation of NKT cells (hybridomas DN32.D3, N38-3C3, N37-1A12); assay type: cell-based, mouse; conditions: 4 h
In short: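 APCs were L cells stably transfected with WT cd1d1 cDNA. Treated with test ganglioside at increasing concentrations for 4 h at 37°C, washed extensively with PBS, then cocultured with hybridomas DN32.D3, N37-1A12 and N38-3C3 for 20–24 h at 37°C. IL-2 measured by sandwich ELISA. Triplicates, mean ± SEM; experiment repeated three times.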

canonical NKT cell = conditions: high concentrations; ref [9], [24]; cited from earlier work

Molecule: CCCCCCCC/C=C\CCCCCCCC(=O)OC[C@H](COP(=O)(O)OCCNC(=O)CCCCCN)OC(=O)CCCCCCC/C=C\CCCCCCCC [18:1 PE lipid, 1,2-Dioleoyl-sn-Glycero-3-Phosphoethanolamine-N-(hexanoylamine)]
- IC50 (mouse CD1d; read-out: IC50 in mCD1d): 843 ± 181 nM
- IC50 (human CD1d; read-out: IC50 in hCD1d, competitor of Biotinyl PE (2 μg/mL), CD1d dimer): 882 ± 125 nM

Molecule: CCCCCCCCCCCCCCCCCCCCCCCCCC(=O)N[C@@H](CO[C@H]1O[C@H](CO)[C@H](O)[C@H](O)[C@H]1O)[C@H](O)[C@H](O)CCCCCCCCCCCCCC [α-GalCer, α-galactosylceramide]
- IC50 (mouse CD1d; IC50 in mCD1d): 95 nM and 95.1 nM
- time at which serum IFN-γ production was detectable [1]: 2 h
- time of peak serum IFN-γ production [1]: 24 h
- time of return of serum IFN-γ to baseline [1]: ≤ 48 h
- IC50 (human CD1d): 84 ± 10 nM
- binding of lipid-loaded CD1d-Ig dimers to NKT cells (NKT cells): bound to NKT cells

Molecule: GT1b
- inhibition of CD1d-mediated activation of NKT cells ([2]; increasing doses of purified ganglioside, IL-2 (Fig 3A-C)): Only GD3 inhibited

Molecule: gangliotriaosylceramide [Gg3Cer]
- reduction in NKT cell activation ([2]; gangliosides 5μg/ml, IL-2 (Fig 3D)): only incubation with GD3 resulted in a significant reduction
- inhibition of canonical NKT cell activation (canonical NKT cell): inhibit canonical NKT cell activation when used at high concentrations
